Measurements as given in publication PMC9710334 (BMJ Open Gastroenterology, 2022).
Where “and” joins values, the source holds several entries; their conditions need not be identical. Identical values can stand only once. Entries after “also recorded” stand apart in the source; their conditions may differ.

Key:
[1] = system: patients with advanced primary biliary cholangitis; assay: Phase 1 trial: adverse events graded by CTCAE v4.0, safety and tolerability; type: in vivo, human
Procedure, shortened: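 Seven advanced PBC patients (stage III or higher) received OP-724 iv at 280 (n=6) or 380 (n=1) mg/m2 over 4 hours, twice weekly for 12 cycles, after a single dose given 7 days before cycle 1. AEs and laboratory results were recorded throughout and graded by CTCAE v4.0. The primary endpoint was SAEs where drug causality could not be excluded.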

[2] = system: patients with liver cirrhosis induced by hepatitis B or C virus; conditions: cited from earlier work
[3] = system: patients with advanced PBC; assay: Serum liver function parameters during OP-724 administration; type: in vivo, human
[4] = Plasma pharmacokinetics of OP-724 and C-82 after OP-724 infusion; type: in vivo, human; conditions: for OP-724 AUC0-24h / OP-724 Cmax / OP-724 Tmax / OP-724 T1/2: plasma
Procedure, shortened: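 A single iv dose of 280 or 380 mg/m2 was infused over 4 hours. Blood was drawn predose, at 30 min and 1, 2 and 4 hours after dosing, then 1, 5 and 20 hours after the infusion ended. Plasma parent and metabolite C-82 were quantified. […] Values are mean±SD.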

[5] = OP-724 280 mg/m^2/4 hours, Max, N=6
[6] = OP-724 280 mg/m^2/4 hours, Median, N=6
[7] = OP-724 280 mg/m^2/4 hours, Min, N=6
[8] = single OP-724 iv infusion 280 mg/m^2/4 hours, Mean, N=6
[9] = single OP-724 iv infusion 380 mg/m^2/4 hours, Mean, N=1

C[C@H]1[C@H]2N(C(=O)CN(C)N2C(=O)NCc2ccccc2)[C@@H](Cc2ccc(OP(=O)(O)O)cc2)C(=O)N1Cc1cccc2cccnc12 [OP-724]
Abdominal discomfort, Grade 1, patients n (%) ([1]; 280 mg/m^2/4 hours (n=6)): 2 (33%)
Abdominal discomfort, Grade 2, patients n (%) ([1]; 280 mg/m^2/4 hours (n=6)): 0
Abdominal discomfort, Grades 3–5, patients n (%) ([1]; 280 mg/m^2/4 hours (n=6)): 0
Back pain, Grade 1, patients n (%) ([1]; 280 mg/m^2/4 hours (n=6)): 0
Back pain, Grade 2, patients n (%) ([1]; 280 mg/m^2/4 hours (n=6)): 1 (17%)
Back pain, Grades 3–5, patients n (%) ([1]; 280 mg/m^2/4 hours (n=6)): 0
Constipation, Grade 1, patients n (%) ([1]; 280 mg/m^2/4 hours (n=6)): 1 (17%)
Constipation, Grade 2, patients n (%) ([1]; 280 mg/m^2/4 hours (n=6)): 0
Constipation, Grades 3–5, patients n (%) ([1]; 280 mg/m^2/4 hours (n=6)): 0
Dermatitis contact, Grade 1, patients n (%) ([1]; 280 mg/m^2/4 hours (n=6)): 1 (17%)
Dermatitis contact, Grade 2, patients n (%) ([1]; 280 mg/m^2/4 hours (n=6)): 0
Dermatitis contact, Grades 3–5, patients n (%) ([1]; 280 mg/m^2/4 hours (n=6)): 0
Diarrhoea, Grade 1, patients n (%) ([1]; 280 mg/m^2/4 hours (n=6)): 1 (17%)
Diarrhoea, Grade 2, patients n (%) ([1]; 280 mg/m^2/4 hours (n=6)): 0
Diarrhoea, Grades 3–5, patients n (%) ([1]; 280 mg/m^2/4 hours (n=6)): 0
Dry skin, Grade 1, patients n (%) ([1]; 280 mg/m^2/4 hours (n=6)): 0
Dry skin, Grade 2, patients n (%) ([1]; 280 mg/m^2/4 hours (n=6)): 1 (17%)
Dry skin, Grades 3–5, patients n (%) ([1]; 280 mg/m^2/4 hours (n=6)): 0
Fever, Grade 1, patients n (%) ([1]; 280 mg/m^2/4 hours (n=6)): 1 (17%)
Fever, Grade 2, patients n (%) ([1]; 280 mg/m^2/4 hours (n=6)): 0
Fever, Grades 3–5, patients n (%) ([1]; 280 mg/m^2/4 hours (n=6)): 0
Haemorrhage, Grade 1, patients n (%) ([1]; 280 mg/m^2/4 hours (n=6)): 0
Haemorrhage, Grade 2, patients n (%) ([1]; 280 mg/m^2/4 hours (n=6)): 1 (17%)
Haemorrhage, Grades 3–5, patients n (%) ([1]; 280 mg/m^2/4 hours (n=6)): 0
Hepatic function abnormal, Grade 1, patients n (%) ([1]; 280 mg/m^2/4 hours (n=6)): 1 (17%)
Hepatic function abnormal, Grade 2, patients n (%) ([1]; 280 mg/m^2/4 hours (n=6)): 1 (17%)
Hepatic function abnormal, Grades 3–5, patients n (%) ([1]; 280 mg/m^2/4 hours (n=6)): 0
Infusion site extravasation, Grade 1, patients n (%) ([1]; 280 mg/m^2/4 hours (n=6)): 0
Infusion site extravasation, Grade 2, patients n (%) ([1]; 280 mg/m^2/4 hours (n=6)): 1 (17%)
Infusion site extravasation, Grades 3–5, patients n (%) ([1]; 280 mg/m^2/4 hours (n=6)): 0
Nasopharyngitis, Grade 1, patients n (%) ([1]; 280 mg/m^2/4 hours (n=6)): 0
Nasopharyngitis, Grade 2, patients n (%) ([1]; 280 mg/m^2/4 hours (n=6)): 0
Nasopharyngitis, Grades 3–5, patients n (%) ([1]; 280 mg/m^2/4 hours (n=6)): 0
Nausea, Grade 1, patients n (%) ([1]; 280 mg/m^2/4 hours (n=6)): 1 (17%)
Nausea, Grade 2, patients n (%) ([1]; 280 mg/m^2/4 hours (n=6)): 0
Nausea, Grades 3–5, patients n (%) ([1]; 280 mg/m^2/4 hours (n=6)): 0
Open angle glaucoma, Grade 1, patients n (%) ([1]; 280 mg/m^2/4 hours (n=6)): 0
Open angle glaucoma, Grade 2, patients n (%) ([1]; 280 mg/m^2/4 hours (n=6)): 1 (17%)
Open angle glaucoma, Grades 3–5, patients n (%) ([1]; 280 mg/m^2/4 hours (n=6)): 0
Renal impairment, Grade 1, patients n (%) ([1]; 280 mg/m^2/4 hours (n=6)): 1 (17%)
Renal impairment, Grade 2, patients n (%) ([1]; 280 mg/m^2/4 hours (n=6)): 0
Renal impairment, Grades 3–5, patients n (%) ([1]; 280 mg/m^2/4 hours (n=6)): 0
Tooth fracture, Grade 1, patients n (%) ([1]; 280 mg/m^2/4 hours (n=6)): 1 (17%)
Tooth fracture, Grade 2, patients n (%) ([1]; 280 mg/m^2/4 hours (n=6)): 0
Tooth fracture, Grades 3–5, patients n (%) ([1]; 280 mg/m^2/4 hours (n=6)): 0
Vomiting, Grade 1, patients n (%) ([1]; 280 mg/m^2/4 hours (n=6)): 1 (17%)
Vomiting, Grade 2, patients n (%) ([1]; 280 mg/m^2/4 hours (n=6)): 0
Vomiting, Grades 3–5, patients n (%) ([1]; 280 mg/m^2/4 hours (n=6)): 0
Abdominal discomfort, Grade 1, patients n (%) ([1]; 380 mg/m^2/4 hours (n=1)): 0
Abdominal discomfort, Grade 2, patients n (%) ([1]; 380 mg/m^2/4 hours (n=1)): 0
Abdominal discomfort, Grades 3–5, patients n (%) ([1]; 380 mg/m^2/4 hours (n=1)): 0
Back pain, Grade 1, patients n (%) ([1]; 380 mg/m^2/4 hours (n=1)): 0
Back pain, Grade 2, patients n (%) ([1]; 380 mg/m^2/4 hours (n=1)): 0
Back pain, Grades 3–5, patients n (%) ([1]; 380 mg/m^2/4 hours (n=1)): 0
Constipation, Grade 1, patients n (%) ([1]; 380 mg/m^2/4 hours (n=1)): 0
Constipation, Grade 2, patients n (%) ([1]; 380 mg/m^2/4 hours (n=1)): 0
Constipation, Grades 3–5, patients n (%) ([1]; 380 mg/m^2/4 hours (n=1)): 0
Dermatitis contact, Grade 1, patients n (%) ([1]; 380 mg/m^2/4 hours (n=1)): 0
Dermatitis contact, Grade 2, patients n (%) ([1]; 380 mg/m^2/4 hours (n=1)): 0
Dermatitis contact, Grades 3–5, patients n (%) ([1]; 380 mg/m^2/4 hours (n=1)): 0
Diarrhoea, Grade 1, patients n (%) ([1]; 380 mg/m^2/4 hours (n=1)): 0
Diarrhoea, Grade 2, patients n (%) ([1]; 380 mg/m^2/4 hours (n=1)): 0
Diarrhoea, Grades 3–5, patients n (%) ([1]; 380 mg/m^2/4 hours (n=1)): 0
Dry skin, Grade 1, patients n (%) ([1]; 380 mg/m^2/4 hours (n=1)): 0
Dry skin, Grade 2, patients n (%) ([1]; 380 mg/m^2/4 hours (n=1)): 0
Dry skin, Grades 3–5, patients n (%) ([1]; 380 mg/m^2/4 hours (n=1)): 0
Fever, Grade 2, patients n (%) ([1]; 380 mg/m^2/4 hours (n=1)): 0
Fever, Grades 3–5, patients n (%) ([1]; 380 mg/m^2/4 hours (n=1)): 0
Haemorrhage, Grade 1, patients n (%) ([1]; 380 mg/m^2/4 hours (n=1)): 0
Haemorrhage, Grade 2, patients n (%) ([1]; 380 mg/m^2/4 hours (n=1)): 0
Haemorrhage, Grades 3–5, patients n (%) ([1]; 380 mg/m^2/4 hours (n=1)): 0
Hepatic function abnormal, Grade 1, patients n (%) ([1]; 380 mg/m^2/4 hours (n=1)): 0
Hepatic function abnormal, Grades 3–5, patients n (%) ([1]; 380 mg/m^2/4 hours (n=1)): 0
Infusion site extravasation, Grade 1, patients n (%) ([1]; 380 mg/m^2/4 hours (n=1)): 0
Infusion site extravasation, Grade 2, patients n (%) ([1]; 380 mg/m^2/4 hours (n=1)): 0
Infusion site extravasation, Grades 3–5, patients n (%) ([1]; 380 mg/m^2/4 hours (n=1)): 0
Nasopharyngitis, Grade 2, patients n (%) ([1]; 380 mg/m^2/4 hours (n=1)): 0
Nasopharyngitis, Grades 3–5, patients n (%) ([1]; 380 mg/m^2/4 hours (n=1)): 0
Nausea, Grade 1, patients n (%) ([1]; 380 mg/m^2/4 hours (n=1)): 0
Nausea, Grade 2, patients n (%) ([1]; 380 mg/m^2/4 hours (n=1)): 0
Nausea, Grades 3–5, patients n (%) ([1]; 380 mg/m^2/4 hours (n=1)): 0
Open angle glaucoma, Grade 1, patients n (%) ([1]; 380 mg/m^2/4 hours (n=1)): 0
Open angle glaucoma, Grade 2, patients n (%) ([1]; 380 mg/m^2/4 hours (n=1)): 0
Open angle glaucoma, Grades 3–5, patients n (%) ([1]; 380 mg/m^2/4 hours (n=1)): 0
Renal impairment, Grade 1, patients n (%) ([1]; 380 mg/m^2/4 hours (n=1)): 0
Renal impairment, Grade 2, patients n (%) ([1]; 380 mg/m^2/4 hours (n=1)): 0
Renal impairment, Grades 3–5, patients n (%) ([1]; 380 mg/m^2/4 hours (n=1)): 0
Tooth fracture, Grade 1, patients n (%) ([1]; 380 mg/m^2/4 hours (n=1)): 0
Tooth fracture, Grade 2, patients n (%) ([1]; 380 mg/m^2/4 hours (n=1)): 0
Tooth fracture, Grades 3–5, patients n (%) ([1]; 380 mg/m^2/4 hours (n=1)): 0
Vomiting, Grade 1, patients n (%) ([1]; 380 mg/m^2/4 hours (n=1)): 0
Vomiting, Grade 2, patients n (%) ([1]; 380 mg/m^2/4 hours (n=1)): 0
Vomiting, Grades 3–5, patients n (%) ([1]; 380 mg/m^2/4 hours (n=1)): 0
incidence of SAEs (primary endpoint) ([1]; all patients (0/7), 280 or 380 mg/m^2/4 hours iv two times weekly, 12 weeks): 0%
patients who developed general/systemic disorder and administration site status ([1]; all patients (3/7)): 42.9%
patients who developed hepatobiliary system disorder ([1]; all patients (3/7)): 42.9%
patients who developed gastrointestinal disorder ([1]; all patients (4/7)): 57.1%
occurrence rate of side effects ([1]; all patients (6/7)): 85.7%
occurrence rate of AEs ([1]; all patients (7/7)): 100%
abdominal discomfort (most common AEs) ([1]; all seven patients): 29%
abnormal hepatic function (most common AEs) ([1]; all seven patients): 43%
recommended dosage ([1]; iv infusion two times weekly for 12 weeks, patients with advanced PBC): 280 mg/m^2/4 hours
emetogenicity ([1]; managed with standard-of-care antiemetics): mildly or moderately emetogenic
grade of drug-induced liver injury leading to withdrawal ([1]; one patient in the 380 mg/m^2/4 hours cohort): grade 2
serious adverse events (in words) ([1]; seven patients, 280 or 380 mg/m^2/4 hours iv two times weekly, 12 weeks): did not occur; also recorded: no SAE was observed
deaths related to drug administration ([1]; seven patients, administration period): no deaths related to drug administration were observed
fragility fractures ([1]; this study): no fragility fractures were recorded
liver dysfunction reported as SAE ([2]; one patient at level 3 (380 mg/m^2/4 hours), PRI-724-2101 study ref 25): severe liver dysfunction
harmful effects in humans ([2]; phase 1 or 1/2a clinical trials ref 24 25): does not have harmful effects in humans
albumin level ([2]; previous clinical trials ref 24 25): increase in the albumin level
serum ALP and GGT levels ([3]; 5, 9, 12 and 16 weeks vs baseline): did not show a tendency to decrease
patients whose abnormally high baseline total bile acid values decreased ([3]; 12 weeks, of five patients with baseline and 12-week data): four
serum total bile acid level ([3]; during OP-724 administration, no significant difference): downward trend; also recorded: tendency to decrease
increase in the albumin level ([3]; this study): this tendency was not observed
OP-724 AUC0-24h [4, 5]: 9210 ng･h/mL
OP-724 Cmax [4, 5]: 2460 ng/mL
OP-724 Tmax [4, 5]: 4 h
OP-724 AUC0-24h [4, 6]: 6340 ng･h/mL
OP-724 Cmax [4, 6]: 2000 ng/mL
OP-724 Tmax [4, 6]: 2 h
OP-724 AUC0-24h [4, 7]: 3880 ng･h/mL
OP-724 Cmax [4, 7]: 1080 ng/mL
OP-724 Tmax [4, 7]: 0.5 h
OP-724 T1/2 ([4]; single OP-724 iv infusion 280 mg/m^2/4 hours, Mean, N=4): 26.3 min
OP-724 AUC0-24h [4, 8]: 6420±1910 ng･h/mL and 6420 ng･h/mL
OP-724 Cmax [4, 8]: 1850 ng/mL
OP-724 Tmax [4, 8]: 1.9 h
OP-724 AUC0-24h [4, 9]: 10200 ng·h/mL
OP-724 Cmax [4, 9]: 3980 ng/mL
OP-724 T1/2 [4, 9]: 29.8 min
OP-724 Tmax [4, 9]: 1 h
time after initiating administration at which plasma OP-724 reached Cmax ([4]; single dose, all patients): 0.5 to 4 h
